Experimental data gathered from unrelated publications.
Each line is one published result; the experiments were not run side by side.
Read-out: cell growth or viability

SMILES	cell line	method	concentration	time	measurement	result
O=c1[nH]cc(F)c(=O)[nH]1	WI-38	WST-1	–	48 h	IC50	63.4 µM
N#CC(C(=O)Nc1cccc(C(F)(F)F)c1)=C1Sc2nc3ccc(S(=O)(=O)N4CCCC4)cc3nc2S1	WI-38	MTT	25 µM	24 h	viability	67.5%
CC(=O)O[C@@H]1c2c(ccc3ccc(=O)oc23)OC(C)(C)[C@@H]1OC(=O)C1(C)OC1C (stereo partly drawn)	WI-38	WST-1	–	–	IC50	99.6 µM
O=C1CCCCC1=C1Sc2nc3ccc(S(=O)(=O)N4CCCC4)cc3nc2S1	WI-38	MTT	50 µM	24 h	viability	61.3%
O=c1c(O)c(-c2ccc(O)c(O)c2)oc2cc(O)cc(O)c12	WI-38	WST-1	–	48 h	IC50	87.6 µM
C[Si](C)(C)c1cc(C(=O)[C@H](Cc2ccccc2)NC(=O)[C@H](Cc2ccccc2)NC(=O)N2CCOCC2)no1 (single isomer, unassigned)	MRC-5 SV2	–	–	–	CC50	> 64 µM
CCc1ncn(CC(c2c[nH]c3ccc(C)cc23)c2c[nH]c3ccc(C)cc23)c1C(=O)OC	HaCaT	MTS	–	24 h	CC50	> 20 µM
O=C(N[C@@H](Cc1ccccc1)C(=O)c1cn(-c2ccccc2)nn1)[C@H](Cc1ccccc1)NC(=O)N1CCOCC1 (single isomer, unassigned)	MRC-5 SV2	–	–	–	CC50	> 64 µM
O=Cc1ccc(CO)o1	WI-38	WST-1	–	48 h	IC50	78.3 µM
N=C(N)c1ccc(OCCCCCOc2ccc(C(=N)N)cc2)cc1	HaCaT	MTS	–	24 h	CC50	> 20 µM
O=C(/C=C/c1ccc(O)c(O)c1)O[C@@H]1C[C@](O)(C(=O)O)C[C@@H](O)[C@H]1O	WI-38	WST-1	–	48 h	IC50	91.2 µM
COc1cccc2c1C(=O)c1c(O)c3c(c(O)c1C2=O)C[C@@](O)(C(=O)CO)C[C@@H]3O[C@H]1C[C@H](N)[C@H](O)[C@H](C)O1	WI-38	MTT	3.125 µM	24 h	viability	64.9%
O=c1cc(-c2ccc(O)c(O)c2)oc2cc(O)cc(O)c12	WI-38	WST-1	–	48 h	IC50	90.8 µM
O=C(N[C@@H](Cc1ccccc1)C(=O)c1nc2ccccc2o1)[C@H](Cc1ccccc1)NC(=O)N1CCOCC1	MRC-5 SV2	–	–	–	CC50	> 64 µM
COC(=O)c1c(C)ncn1CC(c1c[nH]c2cc(Br)ccc12)c1c[nH]c2cc(Br)ccc12	HaCaT	MTS	–	24 h	CC50	> 20 µM
O=C(N[C@H](CCc1ccccc1)C(=O)c1cc(Cc2ccccc2)on1)[C@H](Cc1ccccc1)NC(=O)N1CCOCC1	MRC-5 SV2	–	–	–	CC50	> 64 µM
CCOC(=O)c1c(C)ncn1CC(c1cn(C)c2ccc([N+](=O)[O-])cc12)c1cn(C)c2ccc([N+](=O)[O-])cc12	HaCaT	MTS	–	24 h	CC50	> 20 µM
O=C(N[C@@H](Cc1ccccc1)C(=O)c1noc(-c2ccccc2)n1)[C@H](Cc1ccccc1)NC(=O)N1CCOCC1	MRC-5 SV2	–	–	–	CC50	> 64 µM
CCOC(=O)C(C(C)=O)=C1Sc2nc3ccc(S(=O)(=O)N4CCCC4)cc3nc2S1	WI-38	MTT	50 µM	24 h	viability	48.2%
C/C=C(/C)C(=O)O[C@@H]1[C@H](OC(C)=O)c2c(ccc3ccc(=O)oc23)OC1(C)C	WI-38	WST-1	–	–	IC50	120 µM
O=C(N[C@@H](Cc1ccccc1)C(=O)c1cc(-c2ccccc2)no1)[C@H](Cc1ccccc1)NC(=O)N1CCOCC1 (mixture of isomers)	MRC-5 SV2	–	–	–	CC50	> 64 µM
